Assay results from ChEMBL document CHEMBL1932943, “Montmorillonite K-10 mediated green synthesis of cyano pyridines: Their evaluation as potential inhibitors of PDE4” (Eur J Med Chem, 2012).

These compounds were tested against 3',5'-cyclic-AMP phosphodiesterase 4B (Homo sapiens) (UniProt Q07343) (assay: Inhibition of recombinant His-tagged PDE4B using cAMP as substrate at 30 uM preincubated for 15 mins before substrate addition measured after 1 hr by luminescence assay).
Method in brief: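 PDE4B cDNA expressed as His-tagged protein in baculovirus-infected Sf9 cells, Ni-NTA purified. 10 ng enzyme preincubated 15 min with compound or DMSO vehicle, then 1 h with 5 µM cAMP, using a PDElight HTS cAMP phosphodiesterase kit. Reaction stopped, detection reagent added for 10 min in the dark, luminescence read. % inhibition = (RLU vehicle − RLU inhibitor)/RLU vehicle × 100.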

3',5'-cyclic-AMP phosphodiesterase 4B (Homo sapiens), sequence (Q07343 whole entry): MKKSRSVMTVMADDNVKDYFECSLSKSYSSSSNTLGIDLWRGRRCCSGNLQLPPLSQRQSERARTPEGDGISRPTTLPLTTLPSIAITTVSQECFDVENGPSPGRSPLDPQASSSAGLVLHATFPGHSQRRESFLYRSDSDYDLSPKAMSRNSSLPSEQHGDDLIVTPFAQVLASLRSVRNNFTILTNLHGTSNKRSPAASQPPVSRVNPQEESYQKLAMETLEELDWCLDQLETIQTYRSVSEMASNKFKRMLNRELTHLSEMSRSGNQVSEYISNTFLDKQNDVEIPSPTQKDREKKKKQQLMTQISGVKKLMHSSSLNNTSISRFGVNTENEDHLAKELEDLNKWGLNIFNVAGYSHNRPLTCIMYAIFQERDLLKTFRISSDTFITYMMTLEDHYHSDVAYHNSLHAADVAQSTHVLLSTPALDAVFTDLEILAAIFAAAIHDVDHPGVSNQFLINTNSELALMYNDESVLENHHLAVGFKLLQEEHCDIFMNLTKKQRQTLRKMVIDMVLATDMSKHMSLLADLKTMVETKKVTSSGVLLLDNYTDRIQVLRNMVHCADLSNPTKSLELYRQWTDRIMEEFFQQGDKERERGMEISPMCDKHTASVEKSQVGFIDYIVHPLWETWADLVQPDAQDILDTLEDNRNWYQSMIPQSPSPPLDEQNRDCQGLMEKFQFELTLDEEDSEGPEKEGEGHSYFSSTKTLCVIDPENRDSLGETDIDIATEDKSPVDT

Compound | inhibition [%]
COC(=O)c1c(C)nc(OC)c(C#N)c1-c1ccccc1 | 38.4
CCOC(=O)c1c(C)nc(OCC)c(C#N)c1-c1ccc(OC)cc1 | 65.9
COC(=O)c1c(C)nc(OC)c(C#N)c1-c1c(F)cc(Br)cc1F | 22.4
COC(=O)c1c(C)nc(OC)c(C#N)c1-c1ccc(F)cc1F | 21.5
COC(=O)c1c(C)nc(OC)c(C#N)c1-c1ccc(C(F)(F)F)cc1 | 23.5
COC(=O)c1c(C)nc(OC)c(C#N)c1-c1ccc(F)cc1 | 43.2
COC(=O)c1c(C)nc(OC)c(C#N)c1-c1ccc(OC)cc1 | 64.1
CCOC(=O)c1c(C)nc(OCC)c(C#N)c1-c1ccc(F)cc1F | 20.4
CCOC(=O)c1c(C)nc(OCC)c(C#N)c1-c1ccc(F)cc1 | 42.3
CCOC(=O)c1c(C)nc(OCC)c(C#N)c1-c1ccc(Br)cc1 | 43.7
COC(=O)c1c(C)nc(OC)c(C#N)c1-c1ccc(Br)cc1 | 44.8
